The values that follow come from ChEMBL document CHEMBL4014317, “Urinary Tract Infection: Which Conformation of the Bacterial Lectin FimH Is Therapeutically Relevant?” (J Med Chem, 2017).

Values after ≈ are worked out from the molar mass of the structure shown. A value given as a limit tells only on which side of the number the result lay.

As a reminder, the Kd is a measure of binding affinity in units of concentration. For orientation: logD means the decadic logarithm of the distribution of all forms, ionised or not, between an organic phase and buffer at a given pH.

Data set [1] in a line: Competitive binding affinity to full length 6His-tagged recombinant Escherichia coli FimH CRD expressed in Escherichia coli HM125 after 1 hr in presence of fluorescence labelled N-(2-(3-(3',6'-dihydroxy-3-oxo-3H-spiro[isobenzofuran-1,9'-xanthene]-5-yl)thioureido)ethyl)-4-methylbenzamide by fluorescence polarization assay. Put shortly: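 Full-length FimH was stabilized by FimG donor-strand peptide complementation. Serially diluted competitor was titrated into 300 nM FimHFL plus 10 nM fluorescent ligand in 20 mM HEPES pH 7.4, 150 mM NaCl, 50 μg/mL BSA. Mixtures were incubated ≥1 h at rt, and FP was read at excitation 485 nm and emission 528 nm. KD came from an equilibrium competition fit, n = 1.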
(In general: Fluorescence polarisation rises when a labelled molecule tumbles more slowly, as on binding a larger partner.)

The nature of data set [2]: Competitive binding affinity to 6His-tagged recombinant Escherichia coli FimH lectin domain expressed in Escherichia coli HM125 after 24 hrs in presence of fluorescence labelled N-(2-(3-(3',6'-dihydroxy-3-oxo-3H-spiro[isobenzofuran-1,9'-xanthene]-5-yl)thioureido)ethyl)-4-methylbenzamide by fluorescence polarization assay. An outline of the steps:
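FimH lectin domain (His6-tagged via thrombin site) was expressed in E. coli HM125 and affinity-purified. Serially diluted competitor was added to 50 nM protein plus 50 nM fluorescent ligand in 20 mM HEPES pH 7.4, 150 mM NaCl, 50 μg/mL BSA. Mixtures were incubated ≥24 h at equilibrium, and FP was read at 485/528 nm. KD came from an equilibrium competition fit, n = 3, SD.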

Data set [3] can be described thus: Kinetic solubility of compound in pH 7.4 buffer after 15 hrs. The settings on record: read-out: Kinetic_solubility. It is filed as physicochemical. Put shortly:
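DMSO stock (100 mM) was diluted into aqueous universal buffer pH 7.4 to 1 mM final (1% DMSO), in triplicate. After 15 h, solutions were filtered and mixed 1:1 with 1-propanol. Dissolved amount was quantified by UV (190–500 nm) against reference spectra at 0.167 mM in buffer/propanol.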

Data set [4] in a line: 1-octanol/water partition coefficient, log D of the compound at 1 uM at pH 7.4 after 2 hrs by LC-MS analysis. It is filed as physicochemical.
Data set [5] can be described thus: Binding affinity to full length 6His-tagged recombinant Escherichia coli FimH CRD expressed in Escherichia coli HM125 by isothermal titration calorimetry. An outline of the steps: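 FimHFL was coexpressed with FimC in E. coli HM125, and FimC was displaced by a FimG donor-strand peptide to give a stable construct. Buffer was 20 mM HEPES pH 7.4, 150 mM NaCl, with protein extensively dialyzed against it. Ligand (200–600 μM) was titrated into 20.3–62.1 μM protein in 1.5–2 μL injections at rt, single run. Isotherms were integrated automatically.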
On the technique in general: In ITC the heat of successive injections is recorded.

Another data set has as its system Escherichia coli. As to the kind of experiment: Selectivity ratio of Kd for full length 6His-tagged recombinant Escherichia coli FimH CRD expressed in Escherichia coli HM125 to Kd for 6His-tagged recombinant Escherichia coli FimH lectin domain expressed in Escherichia coli HM125. An outline of the steps: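 Competitive FP, with Kd for each construct and the ratio taken as FimHFL/FimHLD. FimHFL was stabilised by donor-strand (DsG) complementation, run at 300 nM with 10 nM tracer for ≥1 h. FimHLD and tracer were equimolar at 50 nM, ≥24 h. Buffer: 20 mM HEPES pH 7.4, 150 mM NaCl, 50 μg/mL BSA; rt. Ex 485/em 528 nm, equilibrium competition fit; FL n=1, LD n=3.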

Regarding `OC[C@H]1O[C@H](Oc2ccc(-c3ccc(Cl)c(C(F)(F)F)c3)cc2Cl)[C@@H](O)[C@@H](O)[C@@H]1O`, the Kd came to 0.377 µM in data set [1] and 0.0057 µM in data set [2]. Also, the solubility kinetic at 15 h in data set [3] came to 0.001 mg/mL (≈ 2.13 µM).
Consider `O=[N+]([O-])c1cccc(-c2ccc(O[C@H]3O[C@H](CO)[C@@H](O)[C@H](O)[C@@H]3O)c(Cl)c2)c1`, for which the dissociation constant Kd in data set [1] was 0.0391 µM; in data set [2], 0.0001 µM. The same molecule came in with a pH-dependent lipophilicity (logD) at 2 h, 1 µM in data set [4] of 2.4. Moreover, the solubility kinetic at 15 h in data set [3] is 0.023 mg/mL (≈ 55.9 µM).
For the molecule `N#Cc1cccc(-c2ccc(O[C@H]3O[C@H](CO)[C@@H](O)[C@H](O)[C@@H]3O)c(Cl)c2)c1`, the dissociation constant Kd in data set [1] turned out to be 0.0859 µM; in data set [2] it was 0.0003 µM. In data set [4], this molecule registered a log distribution coefficient (logD) at 2 h, 1 µM of 2.1. In addition, the solubility kinetic at 15 h in data set [3] was 0.227 mg/mL (≈ 579 µM).
The matching figures for `Cc1cccc(-c2ccc(O[C@H]3O[C@H](CO)[C@@H](O)[C@H](O)[C@@H]3O)c(Cl)c2)c1`: 0.38 µM, 0.0017 µM, 3 and 0.0071 mg/mL (≈ 18.6 µM).
The matching figures for `CC(=O)c1ccc(-c2ccc(O[C@H]3O[C@H](CO)[C@@H](O)[C@H](O)[C@@H]3O)c(Cl)c2)cc1`: 0.0986 µM, 0.0003 µM, 2.1 and 0.016 mg/mL (≈ 39.1 µM).
In the same order, the values of `COc1ccc(-c2ccc(O[C@H]3O[C@H](CO)[C@@H](O)[C@H](O)[C@@H]3O)c(Cl)c2)cc1` are 0.344 µM, 0.002 µM, 2.7 and 0.0038 mg/mL (≈ 9.58 µM).
For the molecule `O=[N+]([O-])c1ccc(-c2ccc(O[C@H]3O[C@H](CO)[C@@H](O)[C@H](O)[C@@H]3O)c(Cl)c2)cc1`, the Kd in data set [1] amounted to 0.14 µM; in data set [2], 0.0005 µM. In data set [4], this molecule came in with a logD at 2 h, 1 µM of 2.3. The solubility kinetic at 15 h in data set [3] turned out to be 0.117 mg/mL (≈ 284 µM).
As to `CCCCCCCO[C@H]1O[C@H](CO)[C@@H](O)[C@H](O)[C@@H]1O`, the dissociation constant Kd in data set [1] worked out at 3.6 µM; in data set [5] it was 3.2 µM. Besides, the logD at 2 h, 1 µM in data set [4] was 1.7. The Selectivity ratio in the data set on Escherichia coli is 100. Moreover, the solubility kinetic at 15 h in data set [3] is more than 3 mg/mL.
For the molecule `OC[C@H]1O[C@H](Oc2ccc(-c3cccc(Cl)c3)cc2Cl)[C@@H](O)[C@@H](O)[C@@H]1O`, the Kd in data set [1] turned out to be 0.353 µM; in data set [2], 0.0023 µM. This molecule also had a logD at 2 h, 1 µM in data set [4] of 3.2. For the same molecule, the solubility kinetic at 15 h in data set [3] came out at 0.0057 mg/mL (≈ 14.2 µM).
The matching figures for `OC[C@H]1O[C@H](Oc2ccc(-c3ccccc3Cl)cc2Cl)[C@@H](O)[C@@H](O)[C@@H]1O`: 0.434 µM, 0.0026 µM, 3.1 and 0.028 mg/mL (≈ 69.8 µM).
In the same order, the values of `OC[C@H]1O[C@H](Oc2ccc(-c3ccc(Cl)cc3)cc2Cl)[C@@H](O)[C@@H](O)[C@@H]1O` are 0.251 µM, 0.0039 µM, 3.3 and 0.0035 mg/mL (≈ 8.72 µM).
As for `Cc1ccc(C(=O)NCCNC(=S)Nc2ccc3c(c2)C(=O)OC32c3ccc(O)cc3Oc3cc(O)ccc32)cc1`, in data set [1], the dissociation constant (Kd) was 0.137 µM.
With `Cc1ccc(-c2ccc(O[C@H]3O[C@H](CO)[C@@H](O)[C@H](O)[C@@H]3O)c(Cl)c2)cc1`, the figures for the Kd in data set [1] and in data set [2] were 0.297 µM and 0.0027 µM, respectively. This molecule came in with a log distribution coefficient (logD) at 2 h, 1 µM in data set [4] of 3.3. Further, in data set [3], the solubility kinetic at 15 h turned out to be 0.0074 mg/mL (≈ 19.4 µM).
The matching figures for `OC[C@H]1O[C@H](Oc2ccc(-c3ccccc3)cc2Cl)[C@@H](O)[C@@H](O)[C@@H]1O`: 0.458 µM, 0.0028 µM, 2.6 and 0.0055 mg/mL (≈ 15 µM).
As for `OC[C@H]1O[C@H](Oc2ccc(-c3ccc(Cl)cc3Cl)cc2Cl)[C@@H](O)[C@@H](O)[C@@H]1O`, the dissociation constant (Kd) in data set [1] worked out at 0.465 µM; in data set [2], 0.0028 µM. The solubility kinetic at 15 h in data set [3] came out at 0.008 mg/mL (≈ 18.4 µM).
With `Cc1ccccc1-c1ccc(O[C@H]2O[C@H](CO)[C@@H](O)[C@H](O)[C@@H]2O)c(Cl)c1`, the results for the Kd in data set [1] and in data set [2] were 0.436 µM and 0.0025 µM, respectively. Also, the logD at 2 h, 1 µM in data set [4] was found to be 2.9. Also, in data set [3], the solubility kinetic at 15 h was found to be 0.135 mg/mL (≈ 354 µM).
As for `COc1ccccc1-c1ccc(O[C@H]2O[C@H](CO)[C@@H](O)[C@H](O)[C@@H]2O)c(Cl)c1`, the results for the Kd in data set [1] and in data set [2] were 0.391 µM and 0.0023 µM, respectively. This molecule returned a pH-dependent lipophilicity (logD) at 2 h, 1 µM in data set [4] of 2.4. Moreover, the solubility kinetic at 15 h in data set [3] is more than 0.28 mg/mL.
With `N#Cc1ccc(-c2ccc(O[C@H]3O[C@H](CO)[C@@H](O)[C@H](O)[C@@H]3O)c(Cl)c2)cc1`, the dissociation constant (Kd) in data set [1] turned out to be 0.0838 µM; in data set [5] it was 0.13 µM.
As to `OC[C@H]1O[C@H](Oc2ccc(-c3cccc(C(F)(F)F)c3)cc2Cl)[C@@H](O)[C@@H](O)[C@@H]1O`, the results for the dissociation constant Kd in data set [1] and in data set [2] were 0.575 µM and 0.0033 µM, respectively. Also, in data set [4], the pH-dependent lipophilicity (logD) at 2 h, 1 µM is 3.3. The solubility kinetic at 15 h in data set [3] turned out to be 0.036 mg/mL (≈ 82.8 µM).
As to `OC[C@H]1O[C@H](Oc2ccc(-c3ccc(C(F)(F)F)cc3)cc2Cl)[C@@H](O)[C@@H](O)[C@@H]1O`, the Kd was determined as 0.415 µM in data set [1] and 0.0039 µM in data set [2]. In data set [4], this molecule yielded a log distribution coefficient (logD) at 2 h, 1 µM of 3.4. The solubility kinetic at 15 h in data set [3] was found to be 0.022 mg/mL (≈ 50.6 µM).
As to `OC[C@H]1O[C@H](Oc2ccc(-c3ccc(Cl)c(Cl)c3)cc2Cl)[C@@H](O)[C@@H](O)[C@@H]1O`, the Kd in data set [1] stood at 0.692 µM; in data set [2], 0.0043 µM. In addition, in data set [3], the solubility kinetic at 15 h was determined as 0.0023 mg/mL (≈ 5.28 µM).
